These results are taken from ChEMBL document CHEMBL1148376, “Synthesis, monoamine transporter binding properties, and behavioral pharmacology of a series of 3beta-(substituted phenyl)-2beta-(3'-substituted isoxazol-5-yl)tropanes” (J Med Chem, 2004).

The source made the active and inactive calls. The rule behind the calls is not given here.

Assay [1] concerns Mus musculus. Nature of the assay: Percent change in locomotor activity in mice at 1 mg/kg i.p. in 1 h. The class given is functional. The conditions noted are these: route intraperitoneal.
Assay [2] concerns Mus musculus. Nature of the assay: Percent change in locomotor activity in mice at 3 mg/kg i.p. in 1 h. The class given is functional. The conditions noted are these: route intraperitoneal. The method in brief:
(§1)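 Mice habituated 1/2 h to photocell activity chambers, then injected ip with compound homogenized in 0.5% methyl cellulose (10 mL/kg); vehicle controls; N = 5 or 6 per dose. Photobeam interruptions recorded in 10-min bins for 4 h, grouped into 1-h bins; one-way ANOVA with Newman-Keuls post hoc test (p < 0.05).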

The subject of assay [3] is Mus musculus. Nature of the assay: Percent change from vehicle in locomotor activity in mice at 30 mg/kg (ip) in 1 h. The class given is functional.
In assay [4] the test system is Rattus norvegicus. Nature of the assay: Drug discrimination effect of compound in rats, expressed as percent of rats choosing the cocaine lever at dose 30 mg/kg (ip). The class given is functional.
Assay [5] deals with Mus musculus. Nature of the assay: Percent change in locomotor activity in mice at 3 mg/kg i.p. in 2 h. The class given is functional. The following applies: route intraperitoneal. Summed up: as §1
In assay [6] the test system is Mus musculus. Nature of the assay: Percent change locomotor activity in mice at 1 mg/kg i.p. in 3 h. The class given is functional. The conditions noted are these: route intraperitoneal. The method in brief: as §1
The subject of assay [7] is Rattus norvegicus. Nature of the assay: Drug discrimination effect of compound in rats, expressed as percent of rats choosing the cocaine lever at dose 3 mg/kg (ip). The class given is functional.
For assay [8], the system named is Mus musculus. Nature of the assay: Percent change from vehicle in locomotor activity in mice at 0.3 mg/kg (ip) in 4 h. The class given is functional.
The target in assay [9] is Sodium-dependent dopamine transporter (Rattus norvegicus, UniProt P23977). Nature of the assay: Inhibitory concentration required to inhibit dopamine transporter DAT was determined by using [3H]WIN-35428 radioligand. The method in brief: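 Competition binding at the DAT with 0.5 nM [3H]WIN35,428 (final concentration). Other procedures follow earlier published methods.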

For assay [10], the system named is Mus musculus. Nature of the assay: Percent change from vehicle in locomotor activity in mice at 10 mg/kg (ip) in 3 h. The class given is functional.
Assay [11] has as its system Mus musculus. Nature of the assay: Percent change from vehicle in locomotor activity in mice at 30 mg/kg (ip) in 3 h. The class given is functional.
Assay [12] relates to Mus musculus. Nature of the assay: Percent change from vehicle in locomotor activity in mice at 10 mg/kg (ip) in 1 h. The class given is functional.
For assay [13], the target named is Norepinephrine transporter (Rattus norvegicus, UniProt Q9WTR4). Nature of the assay: Binding affinity towards norepinephrine transporter was determined by using [3H]nisoxetine radioligand. The method in brief: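 Competition binding at the NET with 0.5 nM [3H]nisoxetine (final concentration). Other procedures follow earlier published methods.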
For assay [14], the system named is Mus musculus. Nature of the assay: Percent change from vehicle in locomotor activity in mice at 10 mg/kg (ip) in 2 h. The class given is functional.
Assay [15] relates to Rattus norvegicus. Nature of the assay: Drug discrimination effect of compound in rats, expressed as percent of rats choosing the cocaine lever at dose 10 mg/kg (ip). The class given is functional.
For assay [16], the target named is Sodium-dependent serotonin transporter (Rattus norvegicus, UniProt P31652). Nature of the assay: Inhibitory concentration required to inhibit serotonin transporter 5-HTT was determined by using [3H]paroxetine radioligand. The method in brief:
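Competition binding at the 5-HTT with 0.2 nM [3H]paroxetine (final concentration). Other procedures follow earlier published methods.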

For assay [17], the system named is Mus musculus. Nature of the assay: Percent change from vehicle in locomotor activity in mice at 10 mg/kg (ip) in 4 h. The class given is functional.
Assay [18] concerns Rattus norvegicus. Nature of the assay: Drug discrimination effect of compound in rats, expressed as percent of rats choosing the cocaine lever at dose 17 mg/kg (ip). The class given is functional.
The species entered for assay [19] is Mus musculus. Nature of the assay: Effective dose was evaluated for locomotor activity in mice in the peak hour; No stimulation. The class given is functional, organism-based.
The subject of assay [20] is Mus musculus. Nature of the assay: Percent change from vehicle in locomotor activity in mice at 0.3 mg/kg (ip) in 3 h. The class given is functional.
In assay [21] the test system is Mus musculus. Nature of the assay: Percent change from vehicle in locomotor activity in mice at 0.3 mg/kg (ip) in 2 h. The class given is functional.
The subject of assay [22] is Mus musculus. Nature of the assay: Percent change in locomotor activity in mice at 3 mg/kg i.p. in 4 h. The class given is functional. The following applies: route intraperitoneal. Summed up: as §1
Assay [23] relates to Mus musculus. Nature of the assay: Percent change in locomotor activity in mice at 1 mg/kg i.p. in 2 h. The class given is functional. The following applies: route intraperitoneal. The method in brief: as §1
In assay [24] the test system is Mus musculus. Nature of the assay: Percent change from vehicle in locomotor activity in mice at 30 mg/kg (ip) in 4 h. The class given is functional.
For assay [25], the system named is Mus musculus. Nature of the assay: Percent change from vehicle in locomotor activity in mice at 30 mg/kg (ip) in 2 h. The class given is functional.
Assay [26] concerns Mus musculus. Nature of the assay: Percent change in locomotor activity in mice at 3 mg/kg i.p. in 3 h. The class given is functional. The conditions noted are these: route intraperitoneal. The method in brief:
as §1

Assay [27] has as its system Mus musculus. Nature of the assay: Percent change from vehicle in locomotor activity in mice at 0.3 mg/kg (ip) in 1 h. The class given is functional.
Assay [28] relates to Mus musculus. Nature of the assay: Percent change in locomotor activity in mice at 1 mg/kg i.p. in 4 h. The class given is functional. The conditions noted are these: route intraperitoneal. The method in brief:
as §1

For assay [29], the system named is Rattus norvegicus. Nature of the assay: Drug discrimination effect of compound in rats, expressed as percent of rats choosing the cocaine lever at dose 1.7 mg/kg (ip). The class given is functional.
Assay [30] has as its system Mus musculus. Nature of the assay: Percent change from vehicle in locomotor activity in mice at 17 mg/kg (ip) in 1 h. The class given is functional.
Assay [31] is filed under the species Mus musculus. Nature of the assay: Effective dose for locomotor activity in mice in the peak hour. The class given is functional.
For assay [32], the system named is Mus musculus. Nature of the assay: Percent change from vehicle in locomotor activity in mice at 5.6 mg/kg (ip) in 2 h. The class given is functional.
The test system of assay [33] is Mus musculus. Nature of the assay: Percent change from vehicle in locomotor activity in mice at 17 mg/kg (ip) in 2 h. The class given is functional.
Assay [34] relates to Mus musculus. Nature of the assay: Percent change from vehicle in locomotor activity in mice at 17 mg/kg (ip) in 4 h. The class given is functional.
For assay [35], the system named is Mus musculus. Nature of the assay: Percent change from vehicle in locomotor activity in mice at 5.6 mg/kg (ip) in 1 h. The class given is functional.
Assay [36] relates to Mus musculus. Nature of the assay: Percent change from vehicle in locomotor activity in mice at 56 mg/kg (ip) in 2 h. The class given is functional.
Assay [37] has as its system Mus musculus. Nature of the assay: Percent change from vehicle in locomotor activity in mice at 5.6 mg/kg (ip) in 4 h. The class given is functional.
Assay [38] relates to Rattus norvegicus. Nature of the assay: Effective dose for drug discrimination effect in rat (ip). The class given is functional. The method in brief: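 Cocaine-trained rat drug discrimination, FR10, 10-min sessions. Compound in 0.5% methyl cellulose given ip 15 min before session, usually to 7-8 rats per dose. Doses were raised from ≤20% to ≥80% cocaine-lever choice, capped at 30 mg/kg, >50% loss of pressing, or side effects.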

Assay [39] relates to Rattus norvegicus. Nature of the assay: Drug discrimination effect of compound in rats, expressed as percent of rats choosing the cocaine lever at dose 1 mg/kg (ip). The class given is functional.
For assay [40], the system named is Mus musculus. Nature of the assay: Percent change from vehicle in locomotor activity in mice at 56 mg/kg (ip) in 3 h. The class given is functional.
For assay [41], the system named is Mus musculus. Nature of the assay: Percent change from vehicle in locomotor activity in mice at 5.6 mg/kg (ip) in 3 h. The class given is functional.
Assay [42] concerns Mus musculus. Nature of the assay: Percent change from vehicle in locomotor activity in mice at 56 mg/kg (ip) in 1 h. The class given is functional.
Assay [43] relates to Rattus norvegicus. Nature of the assay: Drug discrimination effect of compound in rats, expressed as percent of rats choosing the cocaine lever at dose 5.6 mg/kg (ip). The class given is functional.
Assay [44] concerns Mus musculus. Nature of the assay: Percent change from vehicle in locomotor activity in mice at 17 mg/kg (ip) in 3 h. The class given is functional.
Assay [45] concerns Mus musculus. Nature of the assay: Percent change from vehicle in locomotor activity in mice at 56 mg/kg (ip) in 4 h. The class given is functional.

Sequence of Sodium-dependent serotonin transporter (P31652 whole entry): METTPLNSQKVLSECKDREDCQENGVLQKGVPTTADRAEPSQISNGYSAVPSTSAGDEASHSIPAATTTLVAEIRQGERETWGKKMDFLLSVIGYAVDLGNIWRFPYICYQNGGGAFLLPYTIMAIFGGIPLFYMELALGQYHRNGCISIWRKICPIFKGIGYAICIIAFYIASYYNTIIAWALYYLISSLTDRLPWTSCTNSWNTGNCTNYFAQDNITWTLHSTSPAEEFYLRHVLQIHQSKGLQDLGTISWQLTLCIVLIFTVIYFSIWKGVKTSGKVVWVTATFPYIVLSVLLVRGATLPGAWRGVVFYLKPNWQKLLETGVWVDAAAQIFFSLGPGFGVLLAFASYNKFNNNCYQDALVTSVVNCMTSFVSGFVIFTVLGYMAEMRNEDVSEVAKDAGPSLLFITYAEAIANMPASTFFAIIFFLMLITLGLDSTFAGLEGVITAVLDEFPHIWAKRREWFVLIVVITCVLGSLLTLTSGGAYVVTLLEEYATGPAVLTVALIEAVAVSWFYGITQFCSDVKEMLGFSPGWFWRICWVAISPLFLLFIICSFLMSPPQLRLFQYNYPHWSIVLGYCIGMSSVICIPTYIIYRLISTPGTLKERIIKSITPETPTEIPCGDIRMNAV
Sequence of Norepinephrine transporter (Q9WTR4 whole entry): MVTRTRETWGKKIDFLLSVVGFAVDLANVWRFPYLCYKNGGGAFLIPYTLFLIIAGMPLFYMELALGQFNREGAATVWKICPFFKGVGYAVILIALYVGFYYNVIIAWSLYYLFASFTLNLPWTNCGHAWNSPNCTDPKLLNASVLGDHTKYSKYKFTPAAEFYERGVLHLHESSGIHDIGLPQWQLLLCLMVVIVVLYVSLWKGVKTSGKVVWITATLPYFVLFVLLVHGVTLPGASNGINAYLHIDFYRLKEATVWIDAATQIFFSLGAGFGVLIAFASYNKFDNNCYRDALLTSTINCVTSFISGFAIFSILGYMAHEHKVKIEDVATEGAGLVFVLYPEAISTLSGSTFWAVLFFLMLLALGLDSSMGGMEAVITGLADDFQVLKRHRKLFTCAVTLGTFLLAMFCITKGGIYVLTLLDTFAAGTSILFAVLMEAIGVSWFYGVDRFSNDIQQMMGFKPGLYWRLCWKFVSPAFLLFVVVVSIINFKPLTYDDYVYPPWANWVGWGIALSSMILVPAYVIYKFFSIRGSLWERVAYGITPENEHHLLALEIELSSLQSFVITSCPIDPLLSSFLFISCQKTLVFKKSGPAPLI
Sequence of Sodium-dependent dopamine transporter (P23977 whole entry): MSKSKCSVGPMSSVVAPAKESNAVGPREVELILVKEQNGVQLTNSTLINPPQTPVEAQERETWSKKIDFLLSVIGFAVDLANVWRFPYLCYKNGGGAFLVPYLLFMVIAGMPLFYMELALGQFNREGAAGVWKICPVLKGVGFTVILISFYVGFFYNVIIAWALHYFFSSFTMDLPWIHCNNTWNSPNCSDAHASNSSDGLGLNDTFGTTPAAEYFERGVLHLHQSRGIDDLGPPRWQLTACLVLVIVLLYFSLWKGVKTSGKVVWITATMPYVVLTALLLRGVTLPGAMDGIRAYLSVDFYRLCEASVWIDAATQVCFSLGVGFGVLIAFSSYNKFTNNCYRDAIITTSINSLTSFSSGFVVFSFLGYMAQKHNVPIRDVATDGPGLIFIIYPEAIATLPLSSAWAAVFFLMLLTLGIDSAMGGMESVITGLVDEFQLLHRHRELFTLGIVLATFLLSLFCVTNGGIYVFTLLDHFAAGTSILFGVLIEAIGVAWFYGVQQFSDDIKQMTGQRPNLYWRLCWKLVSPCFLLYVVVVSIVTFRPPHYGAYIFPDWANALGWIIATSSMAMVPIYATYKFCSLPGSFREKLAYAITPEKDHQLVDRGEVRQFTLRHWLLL

One may read the IC50 as the concentration at which inhibition is half-maximal. Read a low IC50 as greater potency. The term ED50 denotes the dose that gives a 50% effect, or the effect in half of the subjects. Take `Cc1ccc(-c2cc(C3C(c4ccc(C)cc4)CC4CCC3N4C)on2)cc1` (configuration not stated): the Change in the assay with Mus musculus [1] is -5%; in the assay on Mus musculus [2], 1%; with Mus musculus [3], -19%; with Mus musculus [5] it was 10%; with Mus musculus [6], 76%; with Mus musculus [8] it was -48%. Also, the Change in the assay on Mus musculus [10] is given as -38%; in the assay on Mus musculus [11] it was -37%; with Mus musculus [12], -30%; in the assay with Mus musculus [14], 34%; in the assay on Mus musculus [17] it was -7%; in the assay with Mus musculus [20], 102%. For the same compound, the Change in the assay with Mus musculus [21] is 60%; in the assay on Mus musculus [22], 29%; in the assay on Mus musculus [23], -6%; with Mus musculus [24], -43%; in the assay with Mus musculus [25], -26%; in the assay with Mus musculus [26], 73%. For the same compound, the results for the Change in the assay on Mus musculus [27] and in the assay with Mus musculus [28] were -17% and -30%, respectively. Also, the Drug discrimination effect is recorded as 67% in the assay on Rattus norvegicus [4], 0% with Rattus norvegicus [7], 0% in the assay on Rattus norvegicus [15] and 33% in the assay with Rattus norvegicus [18]. For the same compound, the figures for the IC50 in assay [9], in [13] and in assay [16] were 0.013 µM, above 100 µM and above 100 µM, respectively. The ED50 entry in the assay listed under Mus musculus [19] is “inactive”.
Consider `COC(=O)[C@@H]1C2CC[C@@H](C[C@@H]1OC(=O)c1ccccc1)N2C` (single isomer, unassigned) [COCAINE], for which the Drug discrimination effect in the assay with Rattus norvegicus [29] was 32%; with Rattus norvegicus [7], 59%; in the assay with Rattus norvegicus [15], 97%; in the assay with Rattus norvegicus [39] it was 21%; with Rattus norvegicus [43], 82%. In addition, the Change with Mus musculus [30] was 179%; in the assay with Mus musculus [32] it was -26%; in the assay on Mus musculus [33], -7%; with Mus musculus [34], -26%; with Mus musculus [35] it was 5%; with Mus musculus [36], 201%. Besides, the Change in the assay with Mus musculus [37] was -1%; in the assay with Mus musculus [40] it was -47%; in the assay on Mus musculus [41], -53%; with Mus musculus [42] it was 452%; with Mus musculus [44] it was -53%; with Mus musculus [45] it was -24%. The ED50 in the assay filed under Mus musculus [31] worked out at 18.8 mg/kg; with Rattus norvegicus [38], 2.64 mg/kg.
